Measured values from PubChem BioAssay.
Calls of active or inactive are those of the source.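 Rule for the calls, unless noted: active = viability at or below 30% in both replicate assays; inconclusive = viability at or below 30% in just one of the two assays; inactive = the rest.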

Key:
[1] = reducers of endogenous Her2 protein level, primary screen, SKBR3 breast tumor cells, AlphaScreen, ATP viability (AID 461;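 active = Her2 level under about 52% in both replicate screens, with viability over 70% of control, limit read from the data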;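 for Her2 level: lower value means less Her2 protein in the cells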;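 for viability: percent of carrier control wells set as 100% viability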); details: 18-24 h, measured here: SKBR3 viability, ATP luminescence, at 10 µM
[2] = target: Receptor tyrosine-protein kinase erbB-2 (Homo sapiens) (UniProt P04626); experiment: as above; details: 18-24 h, at 10 µM, stronger effect = lower value
Chain of Receptor tyrosine-protein kinase erbB-2 (Homo sapiens) (P04626 whole entry, looked up): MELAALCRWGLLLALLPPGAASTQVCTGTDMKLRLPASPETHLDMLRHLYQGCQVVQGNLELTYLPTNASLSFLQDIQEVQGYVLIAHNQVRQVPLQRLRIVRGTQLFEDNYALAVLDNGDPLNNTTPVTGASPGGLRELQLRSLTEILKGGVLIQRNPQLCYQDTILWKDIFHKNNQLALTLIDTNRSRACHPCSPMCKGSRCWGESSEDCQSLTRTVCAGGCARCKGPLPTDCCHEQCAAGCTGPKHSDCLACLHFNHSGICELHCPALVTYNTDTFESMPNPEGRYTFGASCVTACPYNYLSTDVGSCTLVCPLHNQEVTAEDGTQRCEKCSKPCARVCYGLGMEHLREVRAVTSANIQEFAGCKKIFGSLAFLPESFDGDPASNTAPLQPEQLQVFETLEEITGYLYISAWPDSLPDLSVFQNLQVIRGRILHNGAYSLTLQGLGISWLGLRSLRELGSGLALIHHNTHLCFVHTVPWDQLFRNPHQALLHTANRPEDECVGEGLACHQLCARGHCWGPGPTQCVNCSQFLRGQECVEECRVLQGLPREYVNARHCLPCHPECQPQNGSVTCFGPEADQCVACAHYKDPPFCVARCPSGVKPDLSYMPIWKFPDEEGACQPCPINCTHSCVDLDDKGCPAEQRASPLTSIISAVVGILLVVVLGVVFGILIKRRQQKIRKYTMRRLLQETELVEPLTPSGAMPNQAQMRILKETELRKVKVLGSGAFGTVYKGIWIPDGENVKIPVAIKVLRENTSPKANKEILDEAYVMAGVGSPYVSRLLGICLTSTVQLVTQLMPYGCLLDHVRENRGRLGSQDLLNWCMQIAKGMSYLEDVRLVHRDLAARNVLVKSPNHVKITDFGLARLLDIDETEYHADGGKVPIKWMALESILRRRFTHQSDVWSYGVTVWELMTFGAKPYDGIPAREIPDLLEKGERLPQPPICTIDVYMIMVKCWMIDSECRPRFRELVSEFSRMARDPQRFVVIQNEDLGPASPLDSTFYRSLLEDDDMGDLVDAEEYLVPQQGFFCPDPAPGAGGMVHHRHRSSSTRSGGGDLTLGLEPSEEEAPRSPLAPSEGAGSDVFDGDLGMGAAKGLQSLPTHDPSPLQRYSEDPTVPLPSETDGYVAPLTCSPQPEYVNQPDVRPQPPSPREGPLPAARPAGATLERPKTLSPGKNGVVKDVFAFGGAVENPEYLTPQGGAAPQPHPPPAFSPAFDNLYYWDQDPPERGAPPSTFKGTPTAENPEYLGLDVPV

[3] = SK-BR-3 cell growth inhibitors, pilot screen, 24 h, human (AID 572;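 active = viability at or below 10% of carrier control in both of two separate runs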;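 note: compound exposure lasted between 18 and 24 h rather than exactly 24 h; 100% = carrier-treated control wells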); details: SK-BR-3 viability, CellTiter-Glo luminescence, at 10 µM, stronger effect = lower value
[4] = HUVEC growth inhibition – cell-based, human, primary screen (AID 575); details: HUVEC proliferation, CellTiter-Glo luminescence, 72 h; at 10 µM; stronger effect = lower value;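 note: 100% = median of untreated cell wells with 0.1% DMSO on each plate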
Summary of the method: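 Test system – primary HUVEC, no more than 12 passages · Dosing – one dose, 10 µM final, 0.1% DMSO · Times – 72 h treatment at 37 °C · Measured by – ATP-based CellTiter-Glo luminescent read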

[5] = growth inhibitors of H69AR lung tumor, primary screen, human, duplicate replicates (AID 580;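 active = viability at or under a set limit in both replicates, limit being median viability minus 3 SD, cut at about 48% in these data, passing the limit was not always enough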;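 note: 100% = mean luminescence of untreated wells and 0% = no signal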); details: H69AR lung tumor cells viability, ATP luminescence, 72 h; at 10 µM; stronger effect = lower value
[6] = reversal of MRP1-mediated doxorubicin resistance, pilot screen, H69AR cells, doxorubicin co-treatment (AID 601;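 active = viability loss from added drug above about 55%, and viability with drug at most 40%, in both replicates, limit read from the data, passing the limit was not always enough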); details: CellTiter-Glo, 72 h, at 10 µM; for differential viability (reversal): stronger effect = higher value
[7] = 384-well plate pilot, post-Golgi transport modulator project, inhibition of yeast transport mutant growth (AID 636; in the data active = inhibition above about 31%); details: absorbance 615 nm, about 18 h, stronger effect = higher value
[8] = growth suppression of yeast trafficking mutant, preliminary HTS, modulators of trafficking downstream of Golgi apparatus project, 1536-format plate, OD 615 nm (AID 637; in the data active = inhibition above about 30%); details: yeast transport mutant growth, absorbance 615 nm, 18 h; stronger effect = higher value
[9] = H69AR cells + 2 uM doxorubicin, measured here: viability with 2 uM doxorubicin, stronger effect = lower value
[10] = H69AR cells, compound alone cytotoxicity

Compound	viability [1]	Her2 level [2]	viability [3]	viability [4]	viability [5]	differential viability (reversal) ([6]; H69AR cells + 2 uM doxorubicin)	viability [6, 9]	viability [6, 10]	inhibition [7]	inhibition [8]
Cc1cc(-c2ccccc2)c(C#N)c(N)n1	114%	91% (inactive)	114% (inactive)	81.9% (inactive)	99.3% (inactive)	6.5% (inactive)	92.8%	99.3%	-2.3% (inactive)	-0.98% (inactive)
C[N+]1=C2CCCCCN2C(O)(c2ccccc2)C1 (stereo not given)	97%	85% (inactive)	97% (inactive)	101% (inactive)	96.3% (inactive)	-1.28% (inactive)	97.6%	96.3%	-0.79% (inactive)	1.29% (inactive)
COCCNC(=O)Cn1nc(C(F)(F)F)c(Br)c1C	118%	104% (inactive)	118% (inactive)	90.4% (inactive)	108% (inactive)	15.8% (inactive)	92.5%	108%	-4.27% (inactive)	-0.81% (inactive)
CCOC(=O)c1ccc2nc(C)c3c(c2c1)OC(C)C3 (stereo not given)	92%	124% (inactive)	92% (inactive)	97.1% (inactive)	87.9% (inactive)	11% (inactive)	76.9%	87.9%	-2.6% (inactive)	-5.67% (inactive)
CC(C(=O)NC1CCCCCC1)N(c1ccccc1)S(C)(=O)=O (stereo not given)	112%	97.5% (inactive)	112% (inactive)	114% (inactive)	109% (inactive)	6.19% (inactive)	103%	109%	-2.24% (inactive)	2.79% (inactive)
COc1ccc(C2CC(=O)C(C=NCCN3CCOCC3)=C(O)C2)cc1 (stereo not given)	87.5%	87% (inactive)	87.5% (inactive)	85.7% (inactive)	98.5% (inactive)	2.73% (inactive)	95.8%	98.5%	-0.79% (inactive)	8.69% (inactive)
COC(=O)Nc1ccc(C)cc1NC(=O)OC	86.5%	102% (inactive)	86.5% (inactive)	96.4% (inactive)	107% (inactive)	7.78% (inactive)	99.5%	107%	0.67% (inactive)	-6.61% (inactive)
CCCC(=O)Nc1ccc2oc(-c3cccnc3)nc2c1	109%	94% (inactive)	109% (inactive)	93.6% (inactive)	88.5% (inactive)	-7.42% (inactive)	96%	88.5%	-4% (inactive)	10% (inactive)
O=S(=O)(c1cccc(-c2nnco2)c1)N1CCCC1	100%	116% (inactive)	100% (inactive)	114% (inactive)	95.4% (inactive)	2.63% (inactive)	92.8%	95.4%	-3.33% (inactive)	-7.42% (inactive)
O=C(c1ccc2c(c1)c(=O)oc1ccccc12)N1CCCCC1	109%	86% (inactive)	109% (inactive)	98.6% (inactive)	101% (inactive)	14.1% (inactive)	87.3%	101%	-2.11% (inactive)	3.17% (inactive)
COc1cccc2cc(C(=O)N3CCN(C45CC6CC(CC(C6)C4)C5)CC3)c(=O)oc12	93.5%	92% (inactive)	93.5% (inactive)	81.8% (inactive)	107% (inactive)	12.5% (inactive)	94.7%	107%	-3.16% (inactive)	-9.52% (inactive)
CC(C)(C)c1ccc(C(=O)Nc2cnccn2)cc1	79.5%	114% (inactive)	79.5% (inactive)	98.1% (inactive)	100% (inactive)	18.8% (inactive)	81.5%	100%	-4.87% (inactive)	0.67% (inactive)
COc1ccc(Cl)cc1S(=O)(=O)n1cnc2ccccc21	99%	106% (inactive)	99% (inactive)	59.1% (inactive)	33.7% (active)	-49.8% (inactive)	83.5%	33.7%	-4.59% (inactive)	-2.3% (inactive)
COc1ccc(C2=Nn3c(nnc3-c3cccnc3)SC2)cc1	83.5%	93.5% (inactive)	83.5% (inactive)	97.1% (inactive)	64.7% (inactive)	-16.5% (inactive)	81.2%	64.7%	-6.32% (inactive)	0.48% (inactive)
